ChEMBL document CHEMBL4184265, “Discovery of novel potent HCV NS5B polymerase non-nucleoside inhibitors bearing a fused benzofuran scaffold” (Bioorg Med Chem Lett, 2018)

How the values were obtained:
[1] = Metabolic stability in rat liver microsomes assessed as parent compound remaining after 60 mins; format: ADME, microsome; settings: read-out: Stability
[2] = Metabolic stability in human liver microsomes assessed as parent compound remaining after 60 mins; format: ADME, microsome; settings: read-out: Stability
[3] = Cytotoxicity against human HuH7 cells after 24 hrs; format: cell-based, Huh-7
[4] = Half life in Sprague-Dawley rat at 1 mg/kg, iv; format: ADME, organism-based; settings: in vivo
Method in brief: (§1)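 Sprague-Dawley rats (n=3) dosed iv at 1 mg/kg as a solution in 10% NMP/10% solutol/40% PEG-400/40% saline.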

Rattus norvegicus = assay: Clearance in Sprague-Dawley rat at 1 mg/kg, iv; format: ADME, organism-based; settings: in vivo; method in brief: as §1
[5] = Volume of distribution at steady state in Sprague-Dawley rat at 1 mg/kg, iv; format: ADME, organism-based; settings: in vivo, read-out: Vdss; method in brief: as §1
[6] = AUC (infinity) in Sprague-Dawley rat at 1 mg/kg, iv; format: ADME, organism-based; design: dose 1 mg/kg, time infinity, route intravenous; settings: in vivo; method in brief: as §1
[7] = Oral bioavailability in Sprague-Dawley rat at 5 mg/kg; format: ADME, organism-based; settings: in vivo
Method in brief: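 Sprague-Dawley rats (n=3) dosed po at 5 mg/kg as a solution in 10% NMP/10% solutol/40% PEG-400/40% saline. Iv arm given at 1 mg/kg in the same vehicle.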

[8] = Intrinsic solubility of the compound; format: physicochemical

remaining at 1 h [1] [%]	remaining at 1 h [2] [%]	half-life [4] [h]	clearance (Rattus norvegicus) [mL/min/kg]	Vd [5] [L/kg]	AUC(0-inf) [6] [ng·h/mL]	bioavailability [7] [%]	solubility [8]	Compound	also measured
		2.43	12.8	1.41	1300	57		CNC(=O)c1c(-c2ccc(F)cc2)oc2cc3c(cc12)[C@H](C)n1nncc1CN3S(C)(=O)=O	
5	32.6							CNC(=O)c1c(-c2ccc(F)cc2)oc2cc3c(cc12)[C@H](C)OCCN3S(C)(=O)=O	
		0.96	38.2	2.36	439	22		CNC(=O)c1c(-c2ccc(F)cc2)oc2cc3c(cc12)[C@H](C)CCCN3S(C)(=O)=O	
		0.34	78	1.79	234	16		CNC(=O)c1c(-c2ccc(F)cc2)oc2cc3c(cc12)[C@@H](C)OCCN3S(C)(=O)=O	
							Insoluble	CNC(=O)c1c(-c2ccc(F)cc2)oc2cc3c(cc12)C(C)N(C)C(=O)CN3S(C)(=O)=O (racemic)	
							Soluble	CNC(=O)c1c(-c2ccc(F)cc2)oc2cc3c(cc12)C(C)N(C)CCN3S(C)(=O)=O (racemic)	
							Insoluble	CNC(=O)c1c(-c2ccc(F)cc2)oc2cc3c(cc12)C(C)n1nnnc1CN3S(C)(=O)=O (racemic)	
0.8	0.8							CNC(=O)c1c(-c2ccc(F)cc2)oc2cc3c(cc12)C(C)CCCN3S(C)(=O)=O (racemic)	
							Soluble	CNC(=O)c1c(-c2ccc(F)cc2)oc2cc3c(cc12)C(C)NCCN3S(C)(=O)=O (racemic)	
							Insoluble	CNC(=O)c1c(-c2ccc(F)cc2)oc2cc3c(cc12)C(C)n1nncc1CN3S(C)(=O)=O (racemic)	
							Insoluble	CNC(=O)c1c(-c2ccc(F)cc2)oc2cc3c(cc12)C(C)n1ccnc1CN3S(C)(=O)=O (racemic)	

The remaining lines, values behind:

Compound	remaining at 1 h [1] [%]	remaining at 1 h [2] [%]	half-life [4] [h]	clearance (Rattus norvegicus) [mL/min/kg]	Vd [5] [L/kg]	AUC(0-inf) [6] [ng·h/mL]	bioavailability [7] [%]	solubility [8]	also measured
CNC(=O)c1c(-c2ccc(F)cc2)oc2cc3c(cc12)[C@H](C)O[C@H](CO)CN3S(C)(=O)=O	60	100	1.32	22	2.25	759	73		CC50 at 24 h [3]: > 3 µM
CS(=O)(=O)N1CCCCc2cc3c(-c4ncc[nH]4)c(-c4ccc(F)cc4)oc3cc21								Insoluble	
CNC(=O)c1c(-c2ccc(F)cc2)oc2cc3c(cc12)[C@H](C)NC(=O)CN3S(C)(=O)=O			0.68	44.5	1.74	379	14		
CNC(=O)c1c(-c2ccc(F)cc2)oc2cc3c(cc12)[C@H](C)O[C@H](CS(C)(=O)=O)CN3S(C)(=O)=O	100	100							CC50 at 24 h [3]: > 10 µM
CNC(=O)c1c(-c2ccc(F)cc2)oc2cc3c(cc12)C(C)NC(=O)CN3S(C)(=O)=O (racemic)								Insoluble	
CNC(=O)c1c(-c2ccc(F)cc2)oc2cc3c(cc12)C(C)OC(CO)CN3S(C)(=O)=O (racemic)	68.9	85.9							
CNC(=O)c1c(-c2ccc(F)cc2)oc2cc3c(cc12)C(C)OC(CS(C)(=O)=O)CN3S(C)(=O)=O (racemic)	99.7	100	3.62	16	1.51	1060	30		
CNC(=O)c1c(-c2ccc(F)cc2)oc2cc(N(CCO)S(C)(=O)=O)c(C3CC3)cc12 [NESBUVIR]	84	53.3	2.73	10.4	1.52	1610	73		
